Data taken from ChEMBL document CHEMBL5329178, “Synthesis and antibacterial activity of 2-benzylidene-3-oxobutanamide derivatives against resistant pathogens” (RSC Med Chem, 2023).
Activity calls are given as the source filed them. No cut-off for these calls is given here.

Legend:
[1] = Octanol/Water partition coefficient, logP of the compound; format: physicochemical
[2] = Solubility of the compound in water; format: physicochemical; settings: buffer
Escherichia coli = assay: Antibacterial activity against Escherichia coli assessed as growth inhibition at 32 ug/mL by whole cell growth inhibition assay relative to control; format: functional; settings: read-out: GI
Summary of the method: (§1)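 Primary single-concentration screen at 32 µg/mL, final DMSO ≤1%, duplicate on different plates. Mid-log cultures in cation-adjusted Mueller Hinton broth at 5×10^5 CFU/mL; 37 °C, 18 h, no shaking. OD600 read; % growth inhibition relative to media-only and untreated-bacteria controls on the same plate. Strains: E. coli ATCC 25922, A. baumannii ATCC 19606, S. aureus ATCC 43300 (MRSA).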

Acinetobacter baumannii [3] = assay: Antibacterial activity against Multi drug resistant Acinetobacter baumannii assessed as growth inhibition at 16 ug/mL by HIT assay relative to control; format: functional; settings: read-out: GI
Summary of the method: (§2)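 A. baumannii ATCC 19606 and MRSA ATCC 43300 were grown overnight in cation-adjusted Mueller Hinton broth at 37 °C, subcultured to mid-log, and added at 5×10^5 CFU/mL to an 8-point, 2-fold dilution series (32–0.25 µg/mL; ≤0.5% DMSO). After 18 h static at 37 °C, OD600 was read. Percent inhibition was taken against media-only and untreated-bacteria wells, in duplicate. MIC was the lowest concentration giving ≥80% inhibition.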

[4] = Cytotoxicity against human HEK293 cells assessed as cell viability at 64 ug/ml relative to control; format: toxicity, cell-based; settings: at 64 µg/mL, read-out: Activity
Staphylococcus aureus [5] = assay: Bacteriostatic activity against methicillin resistant Staphylococcus aureus assessed as log reduction in colony forming unit measured after 24 hrs by time kill assay; format: functional
Summary of the method: (§3)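 MRSA ATCC 700698 and A. baumannii ATCC 19606 overnight cultures were diluted 1:10,000 in MHB and grown 2 h at 37 °C and 220 rpm to early exponential phase. […] At intervals, aliquots were tenfold serially diluted, plated on MHA and incubated overnight at 37 °C for CFU counts.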

Staphylococcus aureus [6] = assay: Antibacterial activity against methicillin resistant Staphylococcus aureus assessed as growth inhibition at 2 ug/mL by HIT assay relative to control; format: functional; settings: read-out: GI; summary of the method: as §2
Acinetobacter baumannii [7] = assay: Bactericidal activity against multi-drug resistant Acinetobacter baumannii assessed as log reduction in colony forming unit measured after 24 hrs by time kill assay; format: functional; summary of the method: as §3
[8] = Hemolytic activity in RBC (unknown origin) assessed as cell viability at 64 ug/ml relative to control; format: toxicity, cell-based, Erythrocyte; settings: red blood cells (erythrocytes), at 64 µg/mL, read-out: Activity
Staphylococcus aureus [9] = assay: Bacteriostatic activity against Staphylococcus aureus ATCC 700698 assessed as log reduction in colony forming unit measured per ml after 24 hrs by time kill assay; format: functional
Summary of the method: (§4)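 Time-kill assay in cation-adjusted MHB. Overnight cultures (S. aureus MRSA ATCC 700698; A. baumannii ATCC 19606) diluted 1:10,000, grown 2 h at 37 °C, 220 rpm to early exponential phase. […] Aliquots taken at intervals, tenfold serially diluted, plated on MHA overnight at 37 °C for CFU counts.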

Acinetobacter baumannii [10] = assay: Antibacterial activity against Acinetobacter baumannii assessed as growth inhibition at 32 ug/mL by whole cell growth inhibition assay relative to control; format: functional; settings: read-out: GI; summary of the method: as §1
Staphylococcus aureus [11] = assay: Antibacterial activity against Staphylococcus aureus assessed as growth inhibition at 32 ug/mL by whole cell growth inhibition assay relative to control; format: functional; settings: read-out: GI; summary of the method: as §1
Staphylococcus aureus [12] = assay: Antibacterial activity against methicillin resistant Staphylococcus aureus assessed as growth inhibition at 32 ug/mL by HIT assay relative to control; format: functional; settings: read-out: GI; summary of the method: as §2
Staphylococcus aureus [13] = assay: Antibacterial activity against methicillin resistant Staphylococcus aureus assessed as growth inhibition; format: functional, organism-based; summary of the method: as §2
Acinetobacter baumannii [14] = assay: Antibacterial activity against susceptible Acinetobacter baumannii; format: functional
Acinetobacter baumannii [15] = assay: Antibacterial activity against Multi drug resistant Acinetobacter baumannii assessed as growth inhibition at 32 ug/mL by HIT assay relative to control; format: functional; settings: read-out: GI; summary of the method: as §2
Acinetobacter baumannii [16] = assay: Bactericidal activity against Acinetobacter baumannii assessed as log reduction in bacterial count measured after 24 hrs by time kill assay; format: functional; summary of the method: as §4
Staphylococcus aureus [17] = assay: Antibacterial activity against methicillin resistant Staphylococcus aureus assessed as growth inhibition at 16 ug/mL by HIT assay relative to control; format: functional; settings: read-out: GI; summary of the method: as §2

| Structure (SMILES) | logP [1] | solubility [2] | inhibition of growth at 32 µg/mL (Escherichia coli) [%] | inhibition of growth at 32 µg/mL (Acinetobacter baumannii [10]) [%] | inhibition of growth at 32 µg/mL (Staphylococcus aureus [11]) [%] | also measured |
| --- | --- | --- | --- | --- | --- | --- |
| CC(=O)/C(=C/c1ccc(OCc2ccccc2)cc1)C(N)=O | 2.72 | Soluble | – | – | – | – |
| CC(=O)/C(=C/c1cccc(C#N)c1)C(N)=O | 1.15 | Soluble | – | – | – | – |
| CC(=O)/C(=C/c1cccc([N+](=O)[O-])c1)C(N)=O | 1.15 | Soluble | 51.1 | 98 | 83.7 | inhibition of growth at 16 µg/mL (Acinetobacter baumannii [3]): 98.2%; viability at 64 ug/ml [4]: 93.8%; Activity (Staphylococcus aureus [5]): >3 log10CFU; inhibition of growth at 2 µg/mL (Staphylococcus aureus [6]): 99.4%; Activity (Acinetobacter baumannii [7]): >3 log10CFU; viability at 64 ug/ml [8]: 96.4%; Activity (Staphylococcus aureus [9]): 2 log10CFU/ml |
| CC(=O)/C(=C/c1ccc(Cl)cc1)C(N)=O | 1.88 | Soluble | 67.8 | 65.4 | 87.5 | – |
| CC(=O)/C(=C/c1ccccc1F)C(N)=O | 1.66 | Soluble | 59.7 | 58.2 | 43.8 | – |
| CC(=O)/C(=C/c1cccc(Br)c1)C(N)=O | 1.73 | Soluble | – | – | – | – |
| CC(=O)/C(=C/c1ccccc1Cl)C(N)=O | 1.38 | Soluble | 66.8 | 58.8 | 98.1 | – |
| CC(=O)/C(=C/c1ccc(C)cc1)C(N)=O | 1.68 | Soluble | – | – | – | – |
| CC(=O)/C(=C/c1ccc(Br)cc1)C(N)=O | 1.62 | Soluble | 51.8 | 53 | 83.7 | viability at 64 ug/ml [4]: 94.8%; viability at 64 ug/ml [8]: 98.9%; inhibition of growth at 32 µg/mL (Staphylococcus aureus [12]): 94.2%; Activity (Staphylococcus aureus [9]): 2 log10CFU/ml |
| CC(=O)/C(=C/c1ccc2c(c1)OCO2)C(N)=O | 1.23 | Soluble | – | – | – | – |
| CC(=O)/C(=C/c1ccc([N+](=O)[O-])cc1)C(N)=O | 1.13 | Soluble | 68.1 | 30.5 | 98.2 | viability at 64 ug/ml [4]: 90.6%; inhibition of growth at 2 µg/mL (Staphylococcus aureus [6]): 98.7%; viability at 64 ug/ml [8]: 95.1%; Activity (Staphylococcus aureus [9]): 2 log10CFU/ml |
| CC(=O)/C(=C/c1cccc(F)c1)C(N)=O | 1.49 | Soluble | – | – | – | – |
| CC(=O)/C(=C/c1ccc(C#N)cc1)C(N)=O | 1.13 | Soluble | – | – | – | – |
| CN[C@H](CC(C)C)C(=O)N[C@H]1C(=O)N[C@@H](CC(N)=O)C(=O)N[C@H]2C(=O)N[C@H]3C(=O)N[C@H](C(=O)N[C@H](C(=O)O)c4cc(O)cc(O)c4-c4cc3ccc4O)[C@H](O)c3ccc(c(Cl)c3)Oc3cc2cc(c3O[C@@H]2O[C@H](CO)[C@@H](O)[C@H](O)[C@H]2O[C@H]2C[C@](C)(N)[C@H](O)[C@H](C)O2)Oc2ccc(cc2Cl)[C@H]1O.Cl [VANCOMYCIN HYDROCHLORIDE] | – | – | – | – | – | growth inhibition (GI) (Staphylococcus aureus [13]): inactive; MIC (Acinetobacter baumannii [14]): 0.25 µg/mL |
| COc1cccc(/C=C(/C(C)=O)C(N)=O)c1OC | 1.3 | Soluble | – | – | – | – |
| CC(=O)/C(=C/c1ccccc1[N+](=O)[O-])C(N)=O | 1.09 | Soluble | – | – | – | – |
| CCc1ccc(/C=C(/C(C)=O)C(N)=O)cc1 | 1.99 | Soluble | – | – | – | – |
| CC(=O)/C(=C/c1ccc(C(F)(F)F)cc1)C(N)=O | 2.43 | Soluble | – | – | – | – |
| O=C(/C=C/c1ccccc1)c1ccccc1 [CHALCONE] | 3.29 | Soluble | – | – | – | – |
| CC(=O)/C(=C/c1ccccc1Br)C(N)=O | 1.62 | Soluble | 51.6 | 60 | 93.8 | viability at 64 ug/ml [4]: 90.2%; viability at 64 ug/ml [8]: 95.3%; inhibition of growth at 32 µg/mL (Staphylococcus aureus [12]): 80%; Activity (Staphylococcus aureus [9]): 2 log10CFU/ml |
| COc1cc(/C=C(/C(C)=O)C(N)=O)cc(OC)c1OC | 1.41 | Soluble | – | – | – | – |
| CC(=O)/C(=C/c1ccccc1)C(N)=O | 1.6 | Soluble | – | – | – | – |
| CC(=O)/C(=C/c1ccccc1C#N)C(N)=O | 1.09 | Soluble | 52.1 | 70.8 | 14.4 | viability at 64 ug/ml [4]: 97.6%; inhibition of growth at 32 µg/mL (Acinetobacter baumannii [15]): 50.5%; viability at 64 ug/ml [8]: 92.2%; log(activity) (Acinetobacter baumannii [16]): >3 |
| COc1cc(/C=C/C(=O)CC(=O)/C=C/c2ccc(O)c(OC)c2)ccc1O [CURCUMIN] | 3.03 | Soluble | – | – | – | – |
| CC(=O)/C(=C/c1ccc(O)cc1)C(N)=O | 0.94 | Soluble | – | – | – | – |
| CCc1ccc(/C=C(/C(C)=O)C(N)=O)cc1[N+](=O)[O-] | 1.31 | Soluble | 25.5 | 27.7 | 82.7 | viability at 64 ug/ml [4]: 88.9%; inhibition of growth at 16 µg/mL (Staphylococcus aureus [17]): 99.2%; viability at 64 ug/ml [8]: 94.5% |
